ChEMBL document CHEMBL2176894, “Cyanobacterial peptides as a prototype for the design of potent β-secretase inhibitors and the development of selective chemical probes for other aspartic proteases” (J Med Chem, 2012)
Active and inactive are the calls of the source. The rule behind the calls is not given here. Starred links: 1 amine or outer side, 2 acyl side, 3 side chain; linkers in the order of their positions; H or OH if unused. Non-standard residues stand in square brackets, D forms with d. Residues, ends and D or L forms follow the SMILES beside them. *: point of attachment. Ahppa(3S,4S) = O=C(C[C@H](O)[C@H](Cc1ccccc1)N[*:1])[*:2]; dNMeF = CN[C@H](Cc1ccccc1)C(=O)O; NMeQ = CN[C@@H](CCC(N)=O)C(=O)O; Cbz = O=C(OCc1ccccc1)*; Lac = C[C@H](O)C(=O)O

Experiments:
[1] = target: T1, Gamma-secretase (Homo sapiens) (UniProt Q96BI3+Q9NZ42+Q8WW43+P49768+Q92542+P49810); assay: Inhibition of gamma secretase expressed in human H4 cells expressing BRI-C99 fusion protein assessed as C99 fragment accumulation fragment at 10 uM incubated for 16 hrs in by immunoblot; format: cell-based
Outline: (§1)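 H4 cells overexpressing Bri-C99 (400000/well) were kept in Opti-MEM with 1% serum and treated 16 h with test compound (10 μM), LY411575 (100 nM) or BACE1 inhibitor IV (1 μM). Cells were lysed in TBS/1% Triton X-100 and run on a 12% bis-tris gel. Blots were probed with CT-20 antibody for furin-generated C99 and read on an infrared imager.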

Cathepsin E = target: T2, Cathepsin E (Homo sapiens, UniProt P14091); assay: Inhibition of cathepsin E by fluorescence assay
T2 sequence (P14091 whole entry): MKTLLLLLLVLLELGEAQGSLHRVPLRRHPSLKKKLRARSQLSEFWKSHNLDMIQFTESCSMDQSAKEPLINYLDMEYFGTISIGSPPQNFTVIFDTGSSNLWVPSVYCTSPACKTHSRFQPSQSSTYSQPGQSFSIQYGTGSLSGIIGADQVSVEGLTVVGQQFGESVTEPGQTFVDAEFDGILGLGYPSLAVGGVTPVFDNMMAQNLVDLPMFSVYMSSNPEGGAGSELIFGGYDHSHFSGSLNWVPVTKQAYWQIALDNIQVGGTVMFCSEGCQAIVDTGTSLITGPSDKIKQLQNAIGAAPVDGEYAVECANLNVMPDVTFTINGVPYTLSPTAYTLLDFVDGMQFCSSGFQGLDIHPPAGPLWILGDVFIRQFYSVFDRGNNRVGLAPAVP

Cathepsin D = Cathepsin D (Homo sapiens, UniProt P07339); assay: Inhibition of cathepsin D by fluorescence assay
Beta-secretase 1 [2] = target: T3, Beta-secretase 1 (Homo sapiens, UniProt P56817); assay: Inhibition of BACE1 by fluorescence assay
Beta-secretase 1 [3] = target: T3, Beta-secretase 1; conditions: H4, at 10 µM
Brain = assay: Drug concentration in CF1 mouse brain at 30 mg/kg, ip measured 3 hrs post dose by HPLC-MS method relative to compound plasma concentration; format: ADME, organism-based; parameters: dose 30 mg/kg, route intraperitoneal
Outline: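 CF-1 mice, 8 weeks old, 25−35 g, given 30 mg/kg i.p. in 5% DMSO/15% Solutol HS 15/10% EtOH/65% water; killed 3 h post-dose. Cerebellum and cortex homogenized in acetonitrile (1:10 w:v) containing internal standard, then re-extracted. Plasma was taken by cardiac puncture into K-EDTA. Levels were measured by HPLC-MS (MRM, negative ionization) and interpolated from a calibration curve.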

Nucleic Acid = assay: Ratio of drug level in CF1 mouse brain to IC50 for inhibition of BACE1-mediated Abeta40/Abeta42 production in CHO 2B7 cells expressing wild type APP695; format: cell-based
Outline: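 CF-1 mice (8 weeks, 25−35 g) received 30 mg/kg i.p. in 5% DMSO/15% Solutol HS 15/10% EtOH/65% water and were killed 3 h post-dose. Cerebellum and cortex were homogenized in acetonitrile (1:10 w:v) with internal standard and quantified by HPLC-MS (MRM, negative ion). The cellular reference was CHO 2B7 (APP695 wt): 16 h treatment, 1% DMSO, secreted Aβ40/Aβ42 sandwich ELISA.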

Mus musculus = assay: Reduction in […] in CF1 mouse at 30 mg/kg, ip measured 3 hrs post dose by sandwich ELISA; format: functional, organism-based; parameters: dose 30 mg/kg
[4] = Drug metabolism in human H4 cells lysates assessed as ester hydrolysis mediated formation of metabolites by HPLC-MS method; format: ADME, cell-based, Lysate
Outline: (§2)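 H4 whole-cell lysate was diluted to 1 mg/mL protein in 0.1 M phosphate buffer, pH 7.4. Parent and acid hydrolysis product were extracted with EtOAc with internal standard. Quantitation was by HPLC-MS MRM against a calibration curve; n = 2.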

Serum [5] = assay: Drug metabolism in mouse serum assessed as ester hydrolysis mediated formation of metabolites by HPLC-MS method; format: ADME, cell-free
Outline: (§3)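 Compound (10 μL of 25 μg/mL) was incubated with 100 μL mouse serum at 37 °C for 0, 1, 2, 4, 8, 12 and 24 h. The reaction was quenched with EtOAc plus internal standard, shaken 5 min, centrifuged at 16000g, and the organic layer dried and taken up in MeOH. Parent and ester-hydrolysis acid were quantified by HPLC-MS MRM interpolation; n = 2.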

[6] = Stability in human H4 cells lysates by HPLC-MS method; format: ADME, cell-based, Lysate; outline: as §2
Serum [7] = assay: Stability in mouse serum by HPLC-MS method; format: ADME, cell-free; outline: as §3
H4 = assay: Inhibition of Alpha secretase expressed in human H4 cells assessed as reduction in C83 levels at 10 uM incubated for 16 hrs by immunoblot; format: cell-based
Outline: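 H4 cells (3 × 10⁵/well) adhered 4−6 h in DMEM/10% FCS at 37 °C, then were switched to serum-free Ultraculture containing compound at 10 μM final for 16 h. Cells were lysed in NP40/deoxycholate buffer, and protein was equalized by BCA. Lysates were run on 10−20% tricine gels and immunoblotted with antibody to the APP C-terminal 20 residues (1:2000); C99 and C83 were imaged on an infrared system.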

Beta-secretase 1 [8] = target: T3, Beta-secretase 1; assay: Inhibition of BACE1 expressed in human H4 cells assessed as reduction in CTF levels at 10 uM incubated for 16 hrs by immunoblot; format: cell-based
Beta-secretase 1 [9] = target: T3, Beta-secretase 1; assay: Inhibition of BACE1 expressed in CHO 2B7 cells expressing wild type APP695 assessed as reduction in Abeta40/Abeta42 levels incubated for 16 hrs by sandwich ELISA; format: cell-based
[10] = target: T1, Gamma-secretase (Homo sapiens); assay: Inhibition of gamma secretase expressed in human H4 cells expressing BRI-C99 fusion protein assessed as C99 fragment accumulation fragment at 100 nM incubated for 16 hrs in by immunoblot; format: cell-based; outline: as §1
[11] = target: T1, Gamma-secretase (Homo sapiens); assay: Inhibition of gamma secretase expressed in human H4 cells assessed as reduction in C83 levels at 10 uM incubated for 16 hrs by immunoblot; format: cell-based
[12] = target: T1, Gamma-secretase (Homo sapiens); assay: Inhibition of gamma secretase expressed in human H4 cells assessed as reduction in CTF levels at 10 uM incubated for 16 hrs by immunoblot; format: cell-based

Sequence of Cathepsin D (P07339 65-162 limits assumed): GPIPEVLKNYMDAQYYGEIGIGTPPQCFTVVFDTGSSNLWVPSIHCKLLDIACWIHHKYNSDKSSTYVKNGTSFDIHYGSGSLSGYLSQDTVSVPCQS
Sequence of Cathepsin D (P07339 169-412 limits assumed): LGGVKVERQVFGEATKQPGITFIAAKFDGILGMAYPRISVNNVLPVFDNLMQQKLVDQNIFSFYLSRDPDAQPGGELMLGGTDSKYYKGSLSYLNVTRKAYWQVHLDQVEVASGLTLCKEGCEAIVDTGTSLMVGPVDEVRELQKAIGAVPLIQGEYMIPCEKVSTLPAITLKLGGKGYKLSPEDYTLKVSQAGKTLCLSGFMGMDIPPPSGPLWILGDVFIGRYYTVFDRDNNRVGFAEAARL
T3 sequence (P56817 whole entry): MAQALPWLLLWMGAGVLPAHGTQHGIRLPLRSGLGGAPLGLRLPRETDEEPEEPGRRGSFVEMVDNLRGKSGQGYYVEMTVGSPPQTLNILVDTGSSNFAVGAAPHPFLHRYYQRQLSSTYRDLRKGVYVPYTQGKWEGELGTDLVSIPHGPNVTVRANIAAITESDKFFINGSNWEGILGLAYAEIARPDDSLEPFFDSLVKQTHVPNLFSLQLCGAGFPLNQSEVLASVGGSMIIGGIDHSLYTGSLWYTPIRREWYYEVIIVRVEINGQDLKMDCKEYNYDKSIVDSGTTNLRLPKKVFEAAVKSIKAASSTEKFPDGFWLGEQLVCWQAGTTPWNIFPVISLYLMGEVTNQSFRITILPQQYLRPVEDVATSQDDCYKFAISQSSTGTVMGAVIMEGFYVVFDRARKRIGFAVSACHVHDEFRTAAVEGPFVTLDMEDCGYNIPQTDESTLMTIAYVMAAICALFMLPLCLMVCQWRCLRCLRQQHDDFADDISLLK

## COC(=O)[C@@H]1CCCN1C(=O)[C@@H](Cc1ccccc1)N(C)C(=O)[C@H](C)NC(=O)[C@H](CC(C)C)NC(=O)C[C@H](O)[C@H](Cc1ccccc1)NC(=O)[C@H](CCC(N)=O)NC(C)=O
[1]
  inhibition: inactive
Cathepsin E
  IC50: 77.5 nM
Cathepsin D
  IC50: 7.81 nM

## CC(C)C[C@H](NC(=O)C[C@H](O)[C@H](Cc1ccccc1)NC(=O)[C@H](CCC(N)=O)N(C)C(=O)[C@@H](NC(=O)[C@H](C)O)C(C)C)C(=O)N[C@@H](C)C(=O)N(C)[C@H](Cc1ccccc1)C(=O)O (H-[Lac]V[NMeQ][Ahppa(3S,4S)]LA[dNMeF]-OH)
Cathepsin E
  IC50: 20.8 nM
Cathepsin D
  IC50: 54.1 nM
Beta-secretase 1 [2]
  IC50: 73 nM
Beta-secretase 1 [3]
  inhibition: Active

## COC(=O)[C@@H]1CCCN1C(=O)[C@@H](Cc1ccccc1)N(C)C(=O)[C@H](C)NC(=O)[C@H](CC(C)C)NC(=O)C[C@H](O)[C@H](Cc1ccccc1)NC(=O)[C@H](CCC(N)=O)N(C)C(=O)[C@@H](NC(=O)[C@H](C)O)C(C)C [listing 1 of 2 here]
[1]
  inhibition: inactive

## CC(C)C[C@H](NC(=O)C[C@H](O)[C@H](Cc1ccccc1)NC(=O)[C@H](CCC(N)=O)N(C)C(=O)[C@@H](NC(=O)[C@H](C)O)C(C)C)C(=O)N[C@@H](C)C(=O)N(C)[C@H](Cc1ccccc1)C(=O)NCc1ccccc1
Cathepsin E
  IC50: 30.4 nM
Cathepsin D
  IC50: 20.9 nM
Beta-secretase 1 [2]
  IC50: 124 nM
Beta-secretase 1 [3]
  inhibition: Active

## COc1cccc(CNC[C@@H](O)[C@H](Cc2ccccc2)NC(=O)c2cc(C(=O)N[C@H](C)c3ccccc3)cc(N(C)S(C)(=O)=O)c2)c1
Brain
  Drug uptake: 10%

## COC(=O)[C@@H]1CCCN1C(=O)[C@@H](Cc1ccccc1)N(C)C(=O)[C@H](C)NC(=O)[C@H](CC(C)C)NC(=O)C[C@H](O)[C@H](Cc1ccccc1)NC(C)=O
Cathepsin E
  IC50: 4950 nM
Cathepsin D
  IC50: 71.7 nM

## COC(=O)[C@@H]1CCCN1C(=O)[C@H](Cc1ccccc1)N(C)C(=O)[C@@H](C)NC(=O)[C@H](CC(C)C)NC(=O)C[C@H](O)[C@H](Cc1ccccc1)NC(=O)[C@H](CCC(N)=O)N(C)C(=O)[C@@H](NC(=O)[C@H](C)O)C(C)C
Cathepsin E
  IC50: 1710 nM

## COC(=O)[C@@H]1CCCN1C(=O)[C@@H](Cc1ccccc1)N(C)C(=O)[C@H](C)NC(=O)[C@H](CC(C)C)NC(=O)C[C@H](O)[C@H](Cc1ccccc1)NC(=O)c1cc(C(=O)N[C@H](C)c2ccccc2)cc(N(C)S(C)(=O)=O)c1
Nucleic Acid
  Ratio: 20
Brain
  Drug uptake: 5.8%
Mus musculus
  Activity: Active
[4]
  Drug metabolism: Active
Serum [5]
  Drug metabolism: Active
[6]
  Stability: Stable
Serum [7]
  Stability: Stable
[1]
  inhibition: inactive
H4
  inhibition: inactive
Beta-secretase 1 [8]
  inhibition: Active
Cathepsin E
  IC50: 36.4 nM
Cathepsin D
  IC50: 5.84 nM
Beta-secretase 1 [9]
  IC50: 10 nM
Beta-secretase 1 [3]
  inhibition: Active

## CC(C)C[C@H](NC(=O)C[C@H](O)[C@H](Cc1ccccc1)NC(=O)[C@H](CCC(N)=O)N(C)C(=O)[C@@H](NC(=O)[C@H](C)O)C(C)C)C(=O)N[C@@H](C)C(=O)N(C)[C@H](Cc1ccccc1)C(=O)NC(C)C
Cathepsin E
  IC50: 51.9 nM
Cathepsin D
  IC50: 254 nM
Beta-secretase 1 [2]
  IC50: 166 nM
Beta-secretase 1 [3]
  inhibition: Active

## C[C@H](NC(=O)[C@@H](O)c1cc(F)cc(F)c1)C(=O)N[C@@H]1C(=O)N(C)c2ccccc2-c2ccccc21
[10]
  inhibition: Active
[11]
  inhibition: Active
[12]
  inhibition: Active

## COC(=O)[C@@H](Cc1ccccc1)N(C)C(=O)[C@H](C)NC(=O)[C@H](CC(C)C)NC(=O)C[C@H](O)[C@H](Cc1ccccc1)NC(C)=O
Cathepsin E
  IC50: 1520 nM
Cathepsin D
  IC50: 412 nM
Beta-secretase 1 [2]
  IC50: > 10000 nM

## COC(=O)[C@@H]1CCCN1C(=O)[C@@H](Cc1ccccc1)N(C)C(=O)[C@H](C)NC(=O)[C@H](CC(C)C)NC(=O)C[C@H](O)[C@H](Cc1ccccc1)NC(=O)[C@H](CCC(N)=O)N(C)C(=O)[C@@H](NC(=O)OC(C)(C)C)C(C)C
Cathepsin E
  IC50: 1.92 nM
Cathepsin D
  IC50: 0.126 nM

## COC(=O)[C@@H]1CCCN1C(=O)[C@@H](Cc1ccccc1)N(C)C(=O)[C@H](C)NC(=O)[C@H](CC(C)C)NC(=O)C[C@H](O)[C@H](Cc1ccccc1)NC(=O)[C@H](CCC(N)=O)N(C)C(=O)[C@@H](N)C(C)C
[1]
  inhibition: inactive
H4
  inhibition: inactive
Cathepsin E
  IC50: 58.2 nM
Cathepsin D
  IC50: 17.3 nM

## COC(=O)[C@@H]1CCCN1C(=O)[C@@H](Cc1ccccc1)N(C)C(=O)[C@H](C)NC(=O)[C@H](CC(C)C)NC(=O)C[C@H](O)[C@H](Cc1ccccc1)NC(=O)[C@H](CCC(N)=O)N(C)C(=O)[C@@H](NC(=O)[C@H](C)O)C(C)C [TASIAMIDE B]
Cathepsin E
  IC50: 37.5 nM

## COC(=O)[C@@H]1CCCN1C(=O)[C@@H](Cc1ccccc1)N(C)C(=O)[C@H](C)NC(=O)[C@H](CC(C)C)NC(=O)C[C@H](O)[C@H](Cc1ccccc1)NC(=O)[C@H](CCC(N)=O)N(C)C(=O)[C@@H](NC(=O)[C@H](C)O)C(C)C [listing 2 of 2 here]
Cathepsin E
  IC50: 66 nM

## COC(=O)[C@@H]1CCCN1C(=O)[C@@H](Cc1ccccc1)N(C)C(=O)[C@H](C)NC(=O)[C@H](CC(C)C)NC(=O)C[C@H](O)[C@H](Cc1ccccc1)NC(=O)[C@H](CCC(N)=O)N(C)C(=O)[C@@H](NC(=O)OCc1ccccc1)C(C)C (Cbz-V[NMeQ][Ahppa(3S,4S)]LA[dNMeF]P-OMe)
[1]
  inhibition: inactive
Cathepsin E
  IC50: 0.724 nM
Cathepsin D
  IC50: 0.0783 nM

## COC(=O)[C@@H]1CCCN1C(=O)[C@@H](Cc1ccccc1)N(C)C(=O)[C@@H](C)NC(=O)[C@H](CC(C)C)NC(=O)C[C@H](O)[C@H](Cc1ccccc1)NC(=O)[C@H](CCC(N)=O)N(C)C(=O)[C@@H](NC(=O)[C@H](C)O)C(C)C
Cathepsin E
  IC50: 1450 nM

## CC(C)C[C@@H](C=O)NC(=O)[C@H](CC(C)C)NC(=O)[C@@H](NC(=O)OCc1ccccc1)C(C)C (Cbz-Val-Leu-Leu-aldehyde)
Beta-secretase 1 [3]
  inhibition: Active
